Compound activity from PubChem.
This is a sample that favours compounds with a hit; in the whole collection about 2.4% have one here.
HTR5A inv ag: HTR5A inverse agonists in luminescence cell assay, primary screen, counter-screen for OPRM1-OPRD1 heterodimer inverse agonist project, full-deck HTS | 5-hydroxytryptamine receptor 5A (Homo sapiens), P47898 | 340,000 compounds, 0.083% hits | HTR5A cell line, inverse agonism | inhibition, % at 9.3 µM; in the data active means inhibition mostly above about 23%, no sharp cut-off; inactive means mostly below about 18%;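 further: 0% = cells with DMSO and 100% = no-cell wells with DMSO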
HTR5A ag ctr: HTR5A agonists in luminescence cell assay, primary screen, counter-screen for OPRM1-OPRD1 heterodimer agonist project, full-deck HTS; 5-hydroxytryptamine receptor 5A (Homo sapiens), P47898; cell-based; activation, % at 9.3 µM; 340,000 compounds, 0.61% hits; AID 504692, 2011; in the data active means activation mostly above about 9.5%, no sharp cut-off; inactive means mostly below about 7.6%;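 further: 0% = cells with vehicle only and 100% = reference agonist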
OPRM1-OPRD1 inv: inverse agonists of MOR-DOR heterodimerization, primary screen, cell-based, luminescence; cell-based MOR-DOR heterodimer luminescence, inverse agonism; inhibition, % at 9.3 µM; 340,000 compounds, 0.21% hits; AID 504357, 2011; in the data active means inhibition above about 22%, passing the limit was not always enough;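 further: 0% = cells with DMSO and 100% = wells without cells with DMSO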
MC4R barr agon: MC4R agonists recruiting beta-arrestin, primary screen, cell-based, luminescence, agonist arm of biased-ligand search | 360,000 compounds, 0.98% hits | activation, % at 8.9 µM | AID 540308, 2011 | U2OS MC4R beta-arrestin complementation; percent of melanotan II response, DMSO zero | Melanocortin receptor 4 (Homo sapiens), P32245;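 active means activation above a per-plate cutoff, the mean activation of sample wells on that plate plus 3 SD, cut at about 8% in these data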
MC4R antagonist: MC4R antagonists of cAMP signaling, primary screen, cell-based, TR-FRET, antagonist arm of biased-ligand search. Melanocortin receptor 4 (Homo sapiens), P32245. MC4R-expressing cells, MTII-stimulated cAMP, LANCE TR-FRET. inhibition, % at 6.5 µM. 360,000 compounds, 0.48% hits;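 active means inhibition above its plate's cutoff, the mean of tested wells on that plate plus 3 SD, cut at about 29% in these data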;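 further: 0% = Melanotan II alone and 100% = Melanotan II plus saturating MCL0020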
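Material: human MC4R-expressing U2OS cells. Probe or stimulus: Melanotan II challenge. Dosing: 6.5 µM single dose. Times: 30-min compound, 1-h challenge, 1-h detection, room temperature. Technique: TR-FRET with Eu-cAMP and labeled anti-cAMP, 671 nm. Replication: singlicate.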
MOR-DOR ag-1: agonists of OPRM1-OPRD1 heterodimerization, primary screen, cell-based, luminescence; cells; Mu-type opioid receptor (Homo sapiens) + Delta-type opioid receptor (Homo sapiens), …; activation, % at 9.3 µM; 340,000 compounds, 0.3% hits; AID 504326, 2011;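 further: 0% = vehicle-treated cells and 100% = reference agonist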
MOR-DOR ag-2: OPRM1-OPRD1 heterodimerization promoters, counter-screen for HTR5A agonist project, cell-based, luminescence; shares compounds with HTR5A ag ctr; U2OS counter-screen cells, complementation luminescence, 3 h; activation, % at 9.3 µM; 800 compounds, 13% hits; AID 504913, 2011
HTR5A ag confirm: HTR5A agonists, retest of hits, confirmation, cell-based, luminescence | shares compounds with HTR5A ag ctr | HTR5A agonist cell assay | activation, % at 9.3 µM | 800 compounds, 17% hits | AID 504915, 2011; in the data active means activation above about 17%;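 further: 0% = cells with vehicle only and 100% = full reference agonist response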
Starred values were filed as active, the others as inactive. Unless noted, no stated cut-off is given here; in the data, active means activation above about 18%; inactive means the rest.

Cc1ccc(NS(=O)(=O)c2cccc(C(=O)NC3CCN(Cc4ccccc4)CC3)c2)cc1 was read as HTR5A inv ag -29, HTR5A ag ctr 12, OPRM1-OPRD1 inv -4, MC4R barr agon 0, MC4R antagonist -4 and MOR-DOR ag-1 1.
For COc1ccc2[nH]cc(CCNC(=O)C3CC(=O)N(c4ccc(Cl)cc4)C3)c2c1 (stereo unspecified) the results were HTR5A inv ag -87, HTR5A ag ctr 33*, OPRM1-OPRD1 inv -12, MC4R barr agon -1, MC4R antagonist 2, MOR-DOR ag-1 2, MOR-DOR ag-2 1 and HTR5A ag confirm 0.
`Cc1cc(C)c(S(=O)(=O)N2CCN(C(=O)CCn3nc(C)c(C)c3C)CC2)c(C)c1` gave HTR5A inv ag -47, HTR5A ag ctr 16*, OPRM1-OPRD1 inv 0, MC4R barr agon 0, MC4R antagonist 9, MOR-DOR ag-1 0, MOR-DOR ag-2 1 and HTR5A ag confirm 1.
CN1C(=O)c2cccc3c(S(=O)(=O)N4CCCC4C(=O)O)ccc1c23 (stereo unspecified) was read as HTR5A inv ag -49, HTR5A ag ctr 17*, OPRM1-OPRD1 inv 5, MC4R barr agon 0, MC4R antagonist -34, MOR-DOR ag-1 -1, MOR-DOR ag-2 0 and HTR5A ag confirm 0.
`COc1cc(C(=O)O)ccc1OCc1ccncc1` gave HTR5A inv ag -1, HTR5A ag ctr 16*, OPRM1-OPRD1 inv 10, MC4R barr agon 0, MC4R antagonist 6, MOR-DOR ag-1 -2, MOR-DOR ag-2 0 and HTR5A ag confirm 0.
Screening Cc1c(-c2ccccc2)nc2ccccc2c1C(=O)Nc1ccncc1 returned HTR5A inv ag -33, HTR5A ag ctr 3, OPRM1-OPRD1 inv -22, MC4R barr agon 4, MC4R antagonist -7 and MOR-DOR ag-1 4.
For CCCOn1nnnc1-c1ccccc1 the results were HTR5A inv ag -56, HTR5A ag ctr 20*, OPRM1-OPRD1 inv -1, MC4R barr agon -2, MC4R antagonist 6, MOR-DOR ag-1 0, MOR-DOR ag-2 535* and HTR5A ag confirm 3.
Screening NS(=O)(=O)c1ccc(NC(=O)COC(=O)Cn2cnc3ccccc3c2=O)cc1 returned HTR5A inv ag 5, HTR5A ag ctr -1, OPRM1-OPRD1 inv 10, MC4R barr agon 0, MC4R antagonist -1 and MOR-DOR ag-1 -2.
Screening COc1ccc(NC(=O)CCOc2ccccc2)cc1 returned HTR5A inv ag -1, HTR5A ag ctr 0, OPRM1-OPRD1 inv 6, MC4R barr agon -2, MC4R antagonist 3 and MOR-DOR ag-1 -1.
Screening CCCc1[nH]n(-c2ccc([N+](=O)[O-])cc2)c(=O)c1C=NCCc1c[nH]c2ccccc12 returned HTR5A inv ag -44, HTR5A ag ctr 20*, OPRM1-OPRD1 inv -7, MC4R barr agon 0, MC4R antagonist 11, MOR-DOR ag-1 1, MOR-DOR ag-2 5 and HTR5A ag confirm 5.
`COc1ccc(N)c2c1C(=O)c1ccccc1C2=O` gave HTR5A inv ag 8, HTR5A ag ctr -2, OPRM1-OPRD1 inv 15, MC4R barr agon -3, MC4R antagonist -16 and MOR-DOR ag-1 -3.
Cc1cc(C)c(C(=O)Nc2ccc(Br)c(C(F)(F)F)c2)c(C)c1 was read as HTR5A inv ag -13, HTR5A ag ctr 18*, OPRM1-OPRD1 inv -46, MC4R barr agon 5, MC4R antagonist 1, MOR-DOR ag-1 8, MOR-DOR ag-2 0 and HTR5A ag confirm 0.
`COCCCNc1nc(N)c([N+](=O)[O-])c(NCC2CCCO2)n1` (stereo unspecified) gave HTR5A inv ag 4, HTR5A ag ctr 15*, OPRM1-OPRD1 inv 17, MC4R barr agon -1, MC4R antagonist 4, MOR-DOR ag-1 -3, MOR-DOR ag-2 1 and HTR5A ag confirm 2.
For COc1cc(C(=O)Nc2nc(-c3ccc(Cl)cc3)c(C)s2)ccc1OCC(=O)Nc1ccc(F)cc1 the results were HTR5A inv ag -1, HTR5A ag ctr 0, OPRM1-OPRD1 inv -6, MC4R barr agon 5, MC4R antagonist 11 and MOR-DOR ag-1 1.
For Cc1ccc(S(=O)(=O)N2CCN(S(=O)(=O)N3CCCCC3)CC2)cc1C the results were HTR5A inv ag 9, HTR5A ag ctr -3, OPRM1-OPRD1 inv 5, MC4R barr agon 0, MC4R antagonist 2 and MOR-DOR ag-1 -1.
COc1cccc2cc(C(N)=O)oc12 was read as HTR5A inv ag 6, HTR5A ag ctr 2, OPRM1-OPRD1 inv 5, MC4R barr agon -2, MC4R antagonist 12 and MOR-DOR ag-1 -1.
Cc1ccc2nc(SCC(=O)N3CCC(Cc4ccccc4)CC3)nc(=O)n2c1 was read as HTR5A inv ag -2, HTR5A ag ctr 1, OPRM1-OPRD1 inv 3, MC4R barr agon -1, MC4R antagonist -2 and MOR-DOR ag-1 0.
`COc1cc(NC(=S)N2CCN(c3ccccn3)CC2)c(OC)cc1Cl` gave HTR5A inv ag -23, HTR5A ag ctr 7, OPRM1-OPRD1 inv -5, MC4R barr agon 0, MC4R antagonist -2 and MOR-DOR ag-1 1.
`COc1ccc(C(C)(O)c2nc(-c3cccc(C(F)(F)F)c3)cs2)cc1` (stereo unspecified) gave MC4R barr agon 0 and MC4R antagonist 4.
COc1ccc(-n2c(N)c(C(=O)NCC3CCCO3)sc2=S)cc1 (stereo unspecified) was read as HTR5A inv ag -24, HTR5A ag ctr 5, OPRM1-OPRD1 inv -14, MC4R barr agon 0, MC4R antagonist -7 and MOR-DOR ag-1 3.
For CCCc1c(C(=O)Nc2ccc(F)cc2F)cnn1-c1ccccc1 the results were HTR5A inv ag 11, HTR5A ag ctr 6, OPRM1-OPRD1 inv 17, MC4R barr agon -2, MC4R antagonist -2 and MOR-DOR ag-1 -4.
Screening CCn1c(N2CCN(C(=O)NC3CCCCC3)CC2)nc2ccccc21 returned HTR5A inv ag -47, HTR5A ag ctr 24*, OPRM1-OPRD1 inv 3, MC4R barr agon -3, MC4R antagonist 11, MOR-DOR ag-1 -1, MOR-DOR ag-2 16 and HTR5A ag confirm 2.
CCOC(=O)c1ccc(Oc2cn[nH]c2-c2ccc(O)cc2O)cc1 was read as HTR5A inv ag 11, HTR5A ag ctr -4, OPRM1-OPRD1 inv -9, MC4R barr agon -1, MC4R antagonist 6 and MOR-DOR ag-1 2.
